Laboratory results published in article PMC2882023 (The Journal of neuroscience : the official journal of the …, 2010).
Counter-ions that a name gives are not always drawn. Like-named read-outs stand apart in the source and are kept apart here.

Assays:
[1] = ref Wu et al. 2004; cited from earlier work
hP2X2/3 = molecular target: T1, hP2X2/3 (Homo sapiens, UniProt P56373+Q9UBL9); format: cell-based; conditions: αβmeATP or ATP-evoked calcium flux, 1321N1 cells, n = 15
T1 sequence (Q9UBL9 1-471): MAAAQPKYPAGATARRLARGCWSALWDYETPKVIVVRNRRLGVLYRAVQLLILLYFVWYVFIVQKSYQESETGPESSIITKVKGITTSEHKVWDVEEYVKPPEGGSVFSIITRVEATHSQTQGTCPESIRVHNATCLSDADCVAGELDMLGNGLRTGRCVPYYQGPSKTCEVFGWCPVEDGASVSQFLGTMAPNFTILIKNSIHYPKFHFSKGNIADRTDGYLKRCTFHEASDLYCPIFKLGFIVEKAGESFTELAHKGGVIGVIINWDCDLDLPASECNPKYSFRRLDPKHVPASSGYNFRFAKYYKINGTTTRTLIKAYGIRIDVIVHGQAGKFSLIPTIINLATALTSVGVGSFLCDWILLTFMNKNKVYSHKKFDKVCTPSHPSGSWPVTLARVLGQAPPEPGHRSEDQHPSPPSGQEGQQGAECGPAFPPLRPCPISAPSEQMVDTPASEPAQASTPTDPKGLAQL
T1 sequence (P56373 1-397): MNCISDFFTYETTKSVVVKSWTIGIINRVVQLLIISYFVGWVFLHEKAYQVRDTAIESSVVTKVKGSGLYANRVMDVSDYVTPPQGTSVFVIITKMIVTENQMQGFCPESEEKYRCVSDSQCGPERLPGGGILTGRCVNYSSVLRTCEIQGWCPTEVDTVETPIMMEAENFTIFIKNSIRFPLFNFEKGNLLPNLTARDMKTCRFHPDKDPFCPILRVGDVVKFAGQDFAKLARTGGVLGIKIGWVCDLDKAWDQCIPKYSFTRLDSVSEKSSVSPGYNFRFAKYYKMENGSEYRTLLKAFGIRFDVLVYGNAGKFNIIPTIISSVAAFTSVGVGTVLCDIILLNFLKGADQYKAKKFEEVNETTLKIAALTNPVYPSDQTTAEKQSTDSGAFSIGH
Outline: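 Cytosolic calcium flux was read in Fluo-3-loaded 1321N1 astrocytoma cells transfected with cloned human P2X2/3 receptors. Flux was evoked by αβmeATP or ATP, at an agonist level set per receptor subtype, with test compound present. Inhibition was expressed as pIC50 ± SEM from 15 determinations.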

other P2X receptors = test: calcium flux selectivity over other P2X receptors; format: cell-based; conditions: up to a concentration of 10 μM
Outline: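 Off-target P2X subtypes were tested in Fluo-3-loaded CHOK1 cells (recombinant human P2X1, human P2X4, rat P2X5 or human P2X7) and 1321N1 astrocytoma cells (cloned human P2X2). Intracellular calcium flux was evoked by αβmeATP or ATP, at a level varied by subtype, with test compound present. pIC50 was derived with n = 3 per receptor.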

[2] = test system: micturition reflex contractions; format: in vivo, Sprague-Dawley rats; conditions: i.t.; for intercontraction interval (ICI): anaesthetized rats, mean ± SEM; for intercontraction interval (ICI), extent of prolongation over the dose range: across the doses tested
Outline: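 Urethane-anaesthetised (1.2 g/kg i.p.) adult female rats, 200–280 g, with an intrathecal catheter tip at L1 placed ≥1 d earlier. Ureters and urethral orifice ligated. Bladder saline-infused at 100 μl/min to micturition threshold, then 3–5 μl/min. After ≥10 min stable baseline, vehicle (saline or 5% DMSO/saline), then escalating i.t. doses (10 μl + 10 μl saline flush, ≥8 min apart). ICI from intravesical pressure; n = 5–15; repeated-measures ANOVA/Bonferroni.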

[3] = test system: pERK-positive cells in L6 spinal cord; test: spinal ERK activation; format: in vivo, Sprague-Dawley rats; conditions: 300 nmol, i.t., 10 min before 1% acetic acid intravesically; n = 4
Outline: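 Separate experiment in urethane-anaesthetised bladder-cannulated female rats: ≥1 h post-cannulation, i.t. test compound (300 nmol) or 5% DMSO; 10 min later, 700 μl 1% acetic acid intravesically for 2 min (sham: vehicle, no acid, 12 min). Perfusion-fixed (4% paraformaldehyde/picric acid); 20 μm L6 cryosections. Anti-phospho-p44/42 (Thr202/Tyr204) staining with tyramide amplification and FITC. Four rats/group, three sections each, blind counting; one-way ANOVA/Tukey.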

[4] = test system: 75 receptors, channels, enzymes, and transporters; test: Cerep screen of 75 receptors, channels, enzymes and transporters; format: binding; conditions: 10 μM, 75 targets
more than 100 kinases = test: Ambit kinase screen; format: binding; conditions: 10 μM
P2X3 = conditions: ref Gever et al., 2006; Carter et al., 2009; cited from earlier work
P2X2/3 = conditions: ref Gever et al., 2006; Carter et al., 2009; cited from earlier work
P2X1 = conditions: ref Gever et al., 2006; Carter et al., 2009; cited from earlier work

| SMILES | intercontraction interval (ICI) ([2]; 10 nmol) | intercontraction interval (ICI), extent of prolongation over the dose range [2] | pIC50 at P2X3 (P2X3) | pIC50 at P2X2/3 (P2X2/3) | intercontraction interval (ICI) ([2]; 1 nmol) | further results |
| --- | --- | --- | --- | --- | --- | --- |
| O=C(O)c1cc(C(=O)O)c(C(=O)N(Cc2cccc(Oc3ccccc3)c2)[C@H]2CCCc3ccccc32)cc1C(=O)O [A-317491] |  |  |  |  |  | CNS permeability [1]: negligible CNS permeability |
| C#Cc1cc(Oc2cnc(N)nc2N)c(C(C)C)cc1OC [AF-792] |  |  |  |  |  | pIC50 ± SEM (hP2X2/3): 7.94 ± 0.08; inhibition at other P2X receptors (other P2X receptors): no inhibition; intercontraction interval (ICI) ([2]; 100 nmol): 8.00 ± 1.67 min; intercontraction interval (ICI) ([2]; 300 nmol): 9.33 ± 2.50 min; number of pERK-positive cells in L6 spinal cord segment [3]: 43.0 ± 9.6 cells/ section; inhibition of radioligand binding or function [4]: little or no inhibition; inhibition of radioligand binding or function (more than 100 kinases): little or no inhibition |
| Cc1nc(N=Nc2ccc(S(=O)(=O)O)cc2S(=O)(=O)O)c(COP(=O)(O)O)c(C=O)c1O [PPADs, pyridoxal-phosphate-6-azophenyl-2′,4′,-disulphonic acid] | 3.50 ± 1.15 min | more than 2 min | 6 | 6 |  |  |
| Nc1ncnc2c1ncn2[C@@H]1O[C@H](COP(=O)(O)OP(=O)(O)OP(=O)(O)O)[C@H]2OC3(O[C@H]21)C([N+](=O)[O-])=CC(=[N+]([O-])[O-])C=C3[N+](=O)[O-] (some centres unmarked) [TNP-ATP, 2′,3′-O-(2,4,6-trinitrophenyl) adenosine 5′-triphosphate monolithium trisodium salt] | 4.28 ± 1.21 min |  | 9 | 8.4 | 4.64 ± 1.30 min | pIC50 at P2X1 (P2X1): 8.22 |
| Nc1ncnc2c1ncn2[C@@H]1O[C@H](COP(=O)(O)CP(=O)(O)OP(=O)(O)O)[C@@H](O)[C@H]1O [αβmeATP, α,β-methylene-ATP] |  | up to 10 min |  |  | 8.45 ± 2.48 min | lowest significant dose for prolonging the ICI [2]: 1 nmol |
